By IC50 is commonly meant the concentration at which inhibition is half-maximal. The low end stands for inhibition by little substance, the high end for a need for much substance.

The first test relates to Human immunodeficiency virus 1. The test is described as follows: In vitro inhibitory concentration against HIV-1 Y181C mutant strain. Type of test: functional, organism-based.
Settings: not given
An outline of the steps:
(§1)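 MT4 human T-lymphoblastoid cells, grown in RPMI 1640 with 10% fetal calf serum and antibiotics at 37 °C under 5% CO2. Mutant HIV-1 strains were added at 200 CCID50/well with 30 000 cells/well across a compound concentration range. After 5 days at 37 °C, viability was read by MTT colorimetry. EC50 is the concentration giving 50% infection relative to the drug-free control.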
Molecule `Cc1cccc(C(=O)c2c(C)c(C)nc(O)c2N(C)C)c1` yielded an IC50 of 2000 nM.
On the same count and under the same terms, with `CCc1c(C)nc(O)c(NC(=S)NC(=O)c2ccccc2)c1Cc1cccc(C)c1` the figure was 100000 nM; with `CCc1c(C)[nH]c(=O)c(N(C)CCCC#N)c1Cc1cccc(C)c1`, 2000 nM; with `Cc1cc(C)cc(Cc2cc(C)[nH]c(=O)c2N(C)C)c1`, 79400 nM.
Take `Cc1cc(C)cc(Cc2c(CC(C)C)c(C)[nH]c(=O)c2N(C)C)c1`: inhibition was half-maximal at 158 nM (IC50).
Still for that read-out and setting: in the case of `CCc1c(C)[nH]c(=O)c(N(C)CC#N)c1Cc1cccc(C)c1` it was 1580 nM; in that of `CCc1c(C)[nH]c(=O)c(NC=O)c1Cc1cc(C)cc(C)c1`, 7940 nM; in that of `CCc1c(C)[nH]c(=O)c(NC)c1Cc1cc(C)cc(C)c1`, 1000 nM.
The same measure, in the same setting: with `CCc1c(C)[nH]c(=O)c(-n2cccc2)c1Cc1cc(C)cc(C)c1` the figure was 1260 nM; with `CCc1c(C)[nH]c(=O)c(N(C)CCCCCO)c1Cc1cccc(C)c1`, 1580 nM.
On the same count and under the same terms, with `COCCc1c(C)nc(O)c(N(C)C)c1C(=O)c1cccc(C)c1` the figure was 1260 nM.
`CCCNc1c(Cc2cc(C)cc(C)c2)c(CC)c(C)[nH]c1=O` gave a concentration for half-maximal inhibition (IC50) of 15800 nM.
Same read-out and setting: in the case of `CCc1c(C)[nH]c(=O)c(N(C)CCOC)c1Cc1cccc(/C=C/C#N)c1` it was 40 nM.

Another test concerns Human immunodeficiency virus 1. The test is described as follows: In vitro inhibitory concentration against HIV L100I and K103N mutant strain. Type of test: functional, organism-based.
Settings: not given
An outline of the steps:
as §1
Take `CCc1c(C)[nH]c(=O)c(N(C)CCOC)c1Cc1cccc(/C=C/C#N)c1`: the IC50 was 50 nM.

Another test concerns Human immunodeficiency virus 1. The test is described as follows: Selective index value (ratio of CC50 to IC50 value)against HIV LAI cell line.
Settings: not given
Type of test: functional. The essentials:
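Ratio of CC50 to IC50 against LAI. CC50 came from mock-infected MT4 cultures (30 000 cells/well) given the same compound concentration range, run in parallel with LAI-infected cultures (200 CCID50/well). Incubation was 5 days at 37 °C in 5% CO2, with MTT viability read-out.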
On to `Cc1cccc(C(=O)c2c(C)c(C)nc(O)c2N(C)C)c1`, for which the SI is 6310.
Consider `CCc1c(C)nc(O)c(NC(=S)NC(=O)c2ccccc2)c1Cc1cccc(C)c1`, for which the SI came to 16.
On to `CCc1c(C)[nH]c(=O)c(N(C)CCCC#N)c1Cc1cccc(C)c1`, for which the SI worked out at 12600.
Same read-out and setting: with `Cc1cc(C)cc(Cc2cc(C)[nH]c(=O)c2N(C)C)c1` the figure was 251.
The same measure, in the same setting: in the case of `Cc1cc(C)cc(Cc2c(CC(C)C)c(C)[nH]c(=O)c2N(C)C)c1` it was 2000.
Consider `CCc1c(C)[nH]c(=O)c(N(C)CC#N)c1Cc1cccc(C)c1`, for which the SI came out at 25100.
Still for that read-out and setting: in the case of `CCc1c(C)[nH]c(=O)c(NC=O)c1Cc1cc(C)cc(C)c1` it was 1260; in that of `CCc1c(C)[nH]c(=O)c(NC)c1Cc1cc(C)cc(C)c1`, 5010; in that of `CCc1c(C)[nH]c(=O)c(-n2cccc2)c1Cc1cc(C)cc(C)c1`, 1260.
The same measure, in the same setting: with `CCc1c(C)[nH]c(=O)c(N(C)CCCCCO)c1Cc1cccc(C)c1` the figure was 6310; with `COCCc1c(C)nc(O)c(N(C)C)c1C(=O)c1cccc(C)c1`, 7940; with `CCCNc1c(Cc2cc(C)cc(C)c2)c(CC)c(C)[nH]c1=O`, 398.
The same measure, in the same setting: in the case of `CCc1c(C)[nH]c(=O)c(N(C)CCOC)c1Cc1cccc(/C=C/C#N)c1` it was 10000.

For a further test, the system named is Human immunodeficiency virus 1. The test is described as follows: In vitro inhibitory concentration value against HIV K103N and Y181C mutant strain. Type of test: functional, organism-based.
Settings: not given
An outline of the steps:
as §1
On to `CCc1c(C)[nH]c(=O)c(N(C)CCOC)c1Cc1cccc(/C=C/C#N)c1`, for which half-maximal inhibition (IC50) was put at 398 nM.

In a further test the test system is Human immunodeficiency virus 1. Briefly: In vitro inhibitory concentration against HIV K103N mutant strain.
Settings: not given
Type of test: functional, organism-based. An outline of the steps:
as §1
Molecule `Cc1cccc(C(=O)c2c(C)c(C)nc(O)c2N(C)C)c1` came in with a half-inhibitory concentration (IC50) of 398 nM.
The same measure, in the same setting: with `CCc1c(C)nc(O)c(NC(=S)NC(=O)c2ccccc2)c1Cc1cccc(C)c1` the figure was 100000 nM; with `CCc1c(C)[nH]c(=O)c(N(C)CCCC#N)c1Cc1cccc(C)c1`, 316 nM; with `Cc1cc(C)cc(Cc2cc(C)[nH]c(=O)c2N(C)C)c1`, 31600 nM.
The same measure, in the same setting: with `Cc1cc(C)cc(Cc2c(CC(C)C)c(C)[nH]c(=O)c2N(C)C)c1` the figure was 63 nM.
Still for that read-out and setting: with `CCc1c(C)[nH]c(=O)c(N(C)CC#N)c1Cc1cccc(C)c1` the figure was 316 nM.
The molecule `CCc1c(C)[nH]c(=O)c(NC=O)c1Cc1cc(C)cc(C)c1` had a 50% inhibitory concentration (IC50) of 794 nM.
Take `CCc1c(C)[nH]c(=O)c(NC)c1Cc1cc(C)cc(C)c1`: the IC50 worked out at 79 nM.
Same read-out and setting: with `CCc1c(C)[nH]c(=O)c(-n2cccc2)c1Cc1cc(C)cc(C)c1` the figure was 398 nM; with `CCc1c(C)[nH]c(=O)c(N(C)CCCCCO)c1Cc1cccc(C)c1`, 501 nM; with `COCCc1c(C)nc(O)c(N(C)C)c1C(=O)c1cccc(C)c1`, 158 nM.
Same read-out and setting: with `CCCNc1c(Cc2cc(C)cc(C)c2)c(CC)c(C)[nH]c1=O` the figure was 1580 nM.
Still for that read-out and setting: with `CCc1c(C)[nH]c(=O)c(N(C)CCOC)c1Cc1cccc(/C=C/C#N)c1` the figure was 20 nM.

A further test relates to Human immunodeficiency virus 1. Briefly: In vitro inhibitory concentration against HIV LAI cell line. As to conditions: Human immunodeficiency virus 1, LAI. The format is functional, organism-based. An outline of the steps: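 HIV-1 LAI was added at 200 CCID50/well to MT4 human T-lymphoblastoid cells (30 000 cells/well) across a concentration range of compound. Cells were grown in RPMI 1640 with 10% fetal calf serum and antibiotics. After 5 days at 37 °C in 5% CO2, cell viability was read by MTT colorimetry. EC50 was the concentration giving 50% infection versus the drug-free control.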
Molecule `Cc1cccc(C(=O)c2c(C)c(C)nc(O)c2N(C)C)c1` registered an IC50 of 16 nM.
Regarding `CCc1c(C)nc(O)c(NC(=S)NC(=O)c2ccccc2)c1Cc1cccc(C)c1`, 6310 nM corresponded to half-maximal inhibition (IC50).
Same read-out and setting: with `CCc1c(C)[nH]c(=O)c(N(C)CCCC#N)c1Cc1cccc(C)c1` the figure was 5 nM; with `Cc1cc(C)cc(Cc2cc(C)[nH]c(=O)c2N(C)C)c1`, 398 nM; with `Cc1cc(C)cc(Cc2c(CC(C)C)c(C)[nH]c(=O)c2N(C)C)c1`, 50 nM.
Same read-out and setting: in the case of `CCc1c(C)[nH]c(=O)c(N(C)CC#N)c1Cc1cccc(C)c1` it was 4 nM; in that of `CCc1c(C)[nH]c(=O)c(NC=O)c1Cc1cc(C)cc(C)c1`, 79 nM.
Same read-out and setting: in the case of `CCc1c(C)[nH]c(=O)c(NC)c1Cc1cc(C)cc(C)c1` it was 10 nM; in that of `CCc1c(C)[nH]c(=O)c(-n2cccc2)c1Cc1cc(C)cc(C)c1`, 12.6 nM.
`CCc1c(C)[nH]c(=O)c(N(C)CCCCCO)c1Cc1cccc(C)c1` showed an IC50 of 10 nM.
The molecule `COCCc1c(C)nc(O)c(N(C)C)c1C(=O)c1cccc(C)c1` showed an IC50 of 4 nM.
Still for that read-out and setting: with `CCCNc1c(Cc2cc(C)cc(C)c2)c(CC)c(C)[nH]c1=O` the figure was 20 nM.
On the same count and under the same terms, in the case of `CCc1c(C)[nH]c(=O)c(N(C)CCOC)c1Cc1cccc(/C=C/C#N)c1` it was 1 nM.

A further test concerns Human immunodeficiency virus 1. The test is described as follows: In vitro inhibitory concentration against HIV Y188L mutant strain.
Settings: not given
Type of test: functional, organism-based. An outline of the steps:
as §1
As to `Cc1cccc(C(=O)c2c(C)c(C)nc(O)c2N(C)C)c1`, the IC50 was 50100 nM.
Same read-out and setting: with `CCc1c(C)nc(O)c(NC(=S)NC(=O)c2ccccc2)c1Cc1cccc(C)c1` the figure was 100000 nM; with `CCc1c(C)[nH]c(=O)c(N(C)CCCC#N)c1Cc1cccc(C)c1`, 3160 nM; with `Cc1cc(C)cc(Cc2cc(C)[nH]c(=O)c2N(C)C)c1`, 100000 nM.
Still for that read-out and setting: in the case of `Cc1cc(C)cc(Cc2c(CC(C)C)c(C)[nH]c(=O)c2N(C)C)c1` it was 398 nM.
Same read-out and setting: with `CCc1c(C)[nH]c(=O)c(N(C)CC#N)c1Cc1cccc(C)c1` the figure was 12600 nM; with `CCc1c(C)[nH]c(=O)c(NC=O)c1Cc1cc(C)cc(C)c1`, 316 nM; with `CCc1c(C)[nH]c(=O)c(NC)c1Cc1cc(C)cc(C)c1`, 2000 nM.
Molecule `CCc1c(C)[nH]c(=O)c(-n2cccc2)c1Cc1cc(C)cc(C)c1` gave an IC50 of 2000 nM.
Same read-out and setting: in the case of `CCc1c(C)[nH]c(=O)c(N(C)CCCCCO)c1Cc1cccc(C)c1` it was 5010 nM; in that of `COCCc1c(C)nc(O)c(N(C)C)c1C(=O)c1cccc(C)c1`, 10000 nM.
The same measure, in the same setting: with `CCCNc1c(Cc2cc(C)cc(C)c2)c(CC)c(C)[nH]c1=O` the figure was 100000 nM; with `CCc1c(C)[nH]c(=O)c(N(C)CCOC)c1Cc1cccc(/C=C/C#N)c1`, 316 nM.

Another test concerns Human immunodeficiency virus 1. Briefly: In vitro inhibitory concentration against HIV L100I mutant strain. Type of test: functional, organism-based.
Settings: not given
The essentials:
as §1
As for `CCc1c(C)[nH]c(=O)c(N(C)CCOC)c1Cc1cccc(/C=C/C#N)c1`, the half-maximal inhibitory concentration (IC50) stood at 8 nM.

The test system of a further test is Human immunodeficiency virus 1. Briefly: In vitro inhibitory concentration against HIV F227L and V106A mutant strain. The format is functional, organism-based.
Settings: not given
An outline of the steps:
as §1
`CCc1c(C)[nH]c(=O)c(N(C)CCOC)c1Cc1cccc(/C=C/C#N)c1` displayed an IC50 of 1000 nM.

(Values after ChEMBL document CHEMBL1145200, “4-Benzyl and 4-benzoyl-3-dimethylaminopyridin-2(1H)-ones: in vitro evaluation of new C-3-amino-substituted and C-5,6-alkyl-substituted analogues against clinically important HIV mutant strains” (J Med Chem, 2005).)
